In ChEMBL document CHEMBL2169868, “Flavone-based novel antidiabetic and antidyslipidemic agents” (J Med Chem, 2012):
Calls of active or inactive are those of the source. No cut-off for these calls is given here.

Tests used:
Assay type in all cases: functional
Rattus norvegicus [1] = experiment: Antihyperlipidemic activity in Triton-induced dyslipidemic Wistar rat model assessed as reduction in phospholipid level at 100 mg/kg, po; design: scale not given: the % may be the effect or the level left
Procedure, shortened: (§1)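 Male Wistar rats, 8−10 weeks, about 160 g, fed normal pellet diet. Triton X-100 given at 400 mg/kg ip; compound given orally in 1% gum acacia. Retro-orbital blood taken 18 h after Triton and serum separated at 1500g for 10 min. TG and cholesterol measured by kit. Mean % change versus dyslipidemic control, 5 animals.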

Rattus norvegicus [2] = experiment: Antihyperlipidemic activity in Triton-induced dyslipidemic Wistar rat model assessed as reduction in cholesterol level at 100 mg/kg, po; design: scale not given: the % may be the effect or the level left; procedure, shortened: as §1
Rattus norvegicus [3] = experiment: Antihyperlipidemic activity in Triton-induced dyslipidemic Wistar rat model assessed as reduction in triglyceride level at 100 mg/kg, po; design: scale not given: the % may be the effect or the level left; procedure, shortened: as §1
Rattus norvegicus [4] = experiment: Antidiabetic activity in sucrose loaded Wistar rat model assessed as reduction in glucose levels at 100 mg/kg, po; design: scale not given: the % may be the effect or the level left
Rattus norvegicus [5] = experiment: Antidiabetic activity in sucrose challenged streptozotocin-induced diabetic Sprague-Dawley rat model assessed as reduction in glucose levels at 100 mg/kg, po measured after 5 hrs; design: scale not given: the % may be the effect or the level left
Rattus norvegicus [6] = experiment: Antidiabetic activity in sucrose challenged streptozotocin-induced diabetic Sprague-Dawley rat model assessed as reduction in glucose levels at 100 mg/kg, po measured after 24 hrs; design: scale not given: the % may be the effect or the level left
Mus musculus [7] = experiment: Reduction in body weight in diabetic C57BL/KsJ db/db mouse model in hyperglycemia at 25 mg/kg, po qd for 10 days relative to untreated control
Procedure, shortened: (§2)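 db/db mice (C57BL/KsJ, 12−18 weeks, 40−50 g, glucose 200−350 mg/dL), housed at 23 ± 2.0 °C on a 12 h light cycle. Oral dosing daily for 10 days. Blood glucose checked each morning through day 9. Body weight recorded daily from day 1 to day 10. Mean % change versus vehicle, 5 mice per group; Student t test.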

Mus musculus [8] = experiment: Antihyperglycemic activity in diabetic C57BL/KsJ db/db mouse model assessed as reduction in plasma insulin level in hyperglycemia at 25 mg/kg, po qd for 10 days; design: scale not given: the % may be the effect or the level left
Procedure, shortened: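 db/db mice dosed orally every day for 10 days. On day 11, retro-orbital blood was drawn and plasma insulin measured. Mean % change versus vehicle-treated control, 5 mice per group; Student t test.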

Mus musculus [9] = experiment: Antidyslipidemic activity in diabetic C57BL/KsJ db/db mouse model assessed as increase in plasma HDL-C/cholesterol ratio at 25 mg/kg, po qd for 10 days
Procedure, shortened: (§3)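 db/db mice (blood glucose 200−350, TG 170−250, cholesterol 170−250, HDL-C 32−40 mg/dL) dosed orally at 25 mg/kg daily for 10 days; retro-orbital blood taken on day 11 for plasma TG, cholesterol and HDL-C (and HDL-C/CHOL ratio); mean % change versus vehicle control, 5 mice per group; Student t test.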

Mus musculus [10] = experiment: Antidyslipidemic activity in diabetic C57BL/KsJ db/db mouse model assessed as reduction in plasma cholesterol level at 25 mg/kg, po qd for 10 days; design: scale not given: the % may be the effect or the level left; procedure, shortened: as §3
Mus musculus [11] = experiment: Antidyslipidemic activity in diabetic C57BL/KsJ db/db mouse model assessed as increase in plasma HDL-cholesterol level at 25 mg/kg, po qd for 10 days; procedure, shortened: as §3
Mus musculus [12] = experiment: Antidyslipidemic activity in diabetic C57BL/KsJ db/db mouse model assessed as reduction in plasma triglyceride level at 25 mg/kg, po qd for 10 days; design: scale not given: the % may be the effect or the level left; procedure, shortened: as §3
Mus musculus [13] = experiment: Antihyperglycemic activity in diabetic C57BL/KsJ db/db mouse model assessed as improvement in glucose tolerance in hyperglycemia at 25 mg/kg, po qd for 10 days
Procedure, shortened: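 Male/female C57BL/KsJ db/db mice, 12−18 weeks, 40−50 g, selected for glucose 200−350 mg/dL. Oral dosing daily for 10 days. OGTT on day 10 after an overnight fast: compound at −30 min, then 3 g/kg oral glucose at 0 min. Glucose read at 30, 60, 90 and 120 min. AUC taken versus vehicle, 5 mice per group.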

Mus musculus [14] = experiment: Antihyperglycemic activity in diabetic C57BL/KsJ db/db mouse model assessed as reduction in hyperglycemia at 25 mg/kg, po qd for 10 days; design: scale not given: the % may be the effect or the level left; procedure, shortened: as §2

SMILES	Activity (Rattus norvegicus [1])	Activity (Rattus norvegicus [2])	Activity (Rattus norvegicus [3])	Activity (Rattus norvegicus [4])	Activity (Rattus norvegicus [5])	Activity (Rattus norvegicus [6])	Activity (Mus musculus [7])	Activity (Mus musculus [8])	Percent increase in HDL-C/cholesterol ratio vs vehicle (Mus musculus [9])	Activity (Mus musculus [10])	Activity (Mus musculus [11])	Activity (Mus musculus [12])	Activity (Mus musculus [13])	Activity (Mus musculus [14])
Cc1ccc(COc2cc(OCc3ccc(C)cc3)cc(-c3cc(=O)c4ccc(OCC(O)CNC(C)C)cc4o3)c2)cc1 (stereo not given)	26.5%	20.3%	25.6%	51.6%	22.8%	11.9%								
CC(C)(C)NCC(O)COc1ccc2c(=O)cc(-c3ccc(OCc4ccccc4)c(OCc4ccccc4)c3)oc2c1 (stereo not given)	12%	23%	16%	15.9%	11.8%	0.89%								
Cc1ccc(COc2cc(OCc3ccc(C)cc3)cc(-c3cc(=O)c4ccc(OCC(O)CNCc5ccccc5)cc4o3)c2)cc1 (stereo not given)	20.8%	16.5%	27.2%	32%	26.2%	17.9%								
CC(C)(C)NCC(O)COc1ccc2c(=O)cc(-c3ccc(O)c(O)c3)oc2c1 (stereo not given)	23%	21%	25%	inactive										
CC(C)(C)NCC(O)COc1ccc2c(=O)cc(-c3cc(OCc4ccccc4Cl)cc(OCc4ccccc4Cl)c3)oc2c1 (stereo not given)	11.3%	12.5%	18.7%	14.8%	7.48%	inactive								
CC(C)NCC(O)COc1ccc2c(=O)cc(-c3ccc(OCc4ccccc4)c(OCc4ccccc4)c3)oc2c1 (stereo not given)	5%	16%	14%	17.9%	12.4%	2.34%								
CC(C)NCC(O)COc1ccc2c(=O)cc(-c3ccc(O)c(O)c3)oc2c1 (stereo not given)	13%	15%	19%	inactive										
COc1cc(OC)cc(-c2cc(=O)c3ccc(OCC(O)CN4CCN(c5ccccc5)CC4)cc3o2)c1 (stereo not given)	12.8%	14.3%	17.3%	inactive										
COc1ccc(-c2cc(=O)c3ccc(OCC(O)CN4CCN(c5ccccc5)CC4)cc3o2)cc1OC (stereo not given)	22%	23%	19%		4.35%	2.34%								
Cc1ccccc1COc1cc(OCc2ccccc2C)cc(-c2cc(=O)c3ccc(OCC(O)CNC(C)C)cc3o2)c1 (stereo not given)	24.1%	13.5%	26.2%	4.65%										
CC(C)NCC(O)COc1ccc2c(=O)cc(-c3cc(OCc4cc(Cl)cc(Cl)c4)cc(OCc4cc(Cl)cc(Cl)c4)c3)oc2c1 (stereo not given)	11.8%	22.2%	26%	32.7%	22.1%	16.2%								
COc1cc(-c2cc(=O)c3ccc(OCC(O)CNC(C)(C)C)cc3o2)cc(OC)c1OC (stereo not given)	26%	24%	28%	inactive										
CC(C)NCC(O)COc1ccc2c(=O)cc(-c3cc(OCc4ccccc4Cl)cc(OCc4ccccc4Cl)c3)oc2c1 (stereo not given)	20.2%	12.1%	30.2%	12.6%	6.83%	inactive								
COc1cc(-c2cc(=O)c3ccc(OCC(O)CN4CCN(c5ccccc5)CC4)cc3o2)cc(OC)c1OC (stereo not given)	8%	19%	23%		2.36%	0.24%								
CC(C)NC[C@@H](O)COc1ccc2c(=O)cc(-c3cc(O)cc(O)c3)oc2c1							inactive	9.1%	16.6	11.2%	3.59%	14.1%	22.4%	28.2%
